Test results published in ChEMBL document CHEMBL3352363, “1,4-disubstituted-[1,2,3]triazolyl-containing analogues of MT-II: design, synthesis, conformational analysis, and biological activity” (J Med Chem, 2014).
Where a SMILES comes first, the peptide text is derived from it. Bridges are numbered along the chain shown (N, C = ends). Triazole bridges read from a SMILES are 1,4-linked. [ ]: non-standard residue; d: D form. Lys(N3) = [N-]=[N+]=NCCCC[C@H](N)C(=O)O; Nle = CCCC[C@H](N)C(=O)O; Pra = C#CC[C@H](N)C(=O)O

Legend:
Format in all cases: functional, cell-based
[1] = target: Melanocortin receptor 4 (Mus musculus, UniProt P56450); experiment: Activity at mouse MC4R expressed in HEK293 cells assessed as cAMP accumulation by CRE/beta-galactosidase reporter gene assay
Method in brief: (§1)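 Stably transfected HEK-293 cells transiently transfected with 4 μg CRE/β-galactosidase reporter, 5000–15000 cells plated on collagen-treated wells overnight. Lysates frozen −80 °C; ONPG substrate at 37 °C, OD405 normalized to protein (OD595).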

[2] = target: Melanocortin receptor 3 (Mus musculus, UniProt P33033); experiment: Activity at mouse MC3R expressed in HEK293 cells assessed as cAMP accumulation by CRE/beta-galactosidase reporter gene assay; method in brief: as §1
[3] = target: Melanocortin receptor 5 (Mus musculus, UniProt P41149); experiment: Activity at mouse MC5R expressed in HEK293 cells assessed as cAMP accumulation by CRE/beta-galactosidase reporter gene assay; method in brief: as §1
[4] = target: Melanocyte-stimulating hormone receptor (Mus musculus, UniProt Q01727); experiment: Activity at mouse MC1R expressed in HEK293 cells assessed as cAMP accumulation by CRE/beta-galactosidase reporter gene assay; method in brief: as §1
Chain of Melanocyte-stimulating hormone receptor (Q01727 whole entry): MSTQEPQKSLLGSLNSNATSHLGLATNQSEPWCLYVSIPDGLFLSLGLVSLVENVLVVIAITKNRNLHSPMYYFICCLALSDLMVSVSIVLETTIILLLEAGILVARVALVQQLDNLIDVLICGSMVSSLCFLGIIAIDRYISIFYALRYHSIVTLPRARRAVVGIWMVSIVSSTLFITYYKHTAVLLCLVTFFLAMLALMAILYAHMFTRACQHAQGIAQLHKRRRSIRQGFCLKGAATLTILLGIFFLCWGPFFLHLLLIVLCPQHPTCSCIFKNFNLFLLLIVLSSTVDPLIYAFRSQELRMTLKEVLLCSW

Chain of Melanocortin receptor 4 (P56450 whole entry): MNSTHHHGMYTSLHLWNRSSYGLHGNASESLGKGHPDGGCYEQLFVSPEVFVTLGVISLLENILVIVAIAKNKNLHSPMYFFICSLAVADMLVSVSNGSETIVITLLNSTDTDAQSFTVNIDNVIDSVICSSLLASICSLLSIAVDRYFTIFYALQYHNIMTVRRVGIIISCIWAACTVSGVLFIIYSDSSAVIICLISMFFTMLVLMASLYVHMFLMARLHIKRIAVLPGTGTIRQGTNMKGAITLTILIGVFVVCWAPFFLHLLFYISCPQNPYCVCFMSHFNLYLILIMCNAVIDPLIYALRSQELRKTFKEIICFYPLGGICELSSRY
Chain of Melanocortin receptor 3 (P33033 whole entry): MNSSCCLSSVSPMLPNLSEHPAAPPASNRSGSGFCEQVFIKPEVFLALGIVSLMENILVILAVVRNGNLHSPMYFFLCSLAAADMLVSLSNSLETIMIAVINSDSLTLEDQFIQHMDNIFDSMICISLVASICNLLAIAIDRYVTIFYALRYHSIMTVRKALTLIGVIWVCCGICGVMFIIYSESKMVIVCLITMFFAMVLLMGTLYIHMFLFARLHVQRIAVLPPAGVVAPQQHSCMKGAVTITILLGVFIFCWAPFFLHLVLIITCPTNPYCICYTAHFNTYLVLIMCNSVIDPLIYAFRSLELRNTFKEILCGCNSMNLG
Chain of Melanocortin receptor 5 (P41149 whole entry): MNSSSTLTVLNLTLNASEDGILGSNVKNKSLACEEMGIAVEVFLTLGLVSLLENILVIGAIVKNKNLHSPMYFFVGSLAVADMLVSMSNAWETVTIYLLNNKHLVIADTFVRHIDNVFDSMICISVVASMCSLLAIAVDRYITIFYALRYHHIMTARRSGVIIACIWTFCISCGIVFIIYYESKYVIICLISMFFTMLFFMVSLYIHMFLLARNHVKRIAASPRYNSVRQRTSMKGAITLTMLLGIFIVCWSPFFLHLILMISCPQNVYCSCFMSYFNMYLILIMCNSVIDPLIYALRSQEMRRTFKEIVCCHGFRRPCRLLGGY

| EC50 [1] [nM] | EC50 [2] [nM] | EC50 [3] [nM] | EC50 [4] [nM] | SMILES |
| --- | --- | --- | --- | --- |
| 0.21 | 1.1 |  |  | CCCC[C@H](NC(C)=O)C(=O)N[C@@H](CC(=O)O)C(=O)N[C@@H](Cc1c[nH]cn1)C(=O)N[C@H](Cc1ccccc1)C(=O)N[C@@H](CCCN=C(N)N)C(=O)N[C@@H](Cc1c[nH]c2ccccc12)C(=O)N[C@@H](CCCCN)C(N)=O |
|  |  | 1.9 |  | C#CC[C@H](NC(=O)[C@H](Cc1c[nH]c2ccccc12)NC(=O)[C@H](CCCNC(=N)N)NC(=O)[C@@H](Cc1ccccc1)NC(=O)[C@H](Cc1cnc[nH]1)NC(=O)[C@H](CCCCN=[N+]=[N-])NC(=O)[C@H](CCCC)NC(C)=O)C(N)=O |
| 0.14 | 1.32 | 0.13 | 0.53 | CCCCCC[C@H](NC(=O)[C@H](Cc1c[nH]c2ccccc12)NC(=O)[C@H](CCCNC(=N)N)NC(=O)[C@@H](Cc1ccccc1)NC(=O)[C@H](Cc1cnc[nH]1)NC(=O)[C@H](CN=[N+]=[N-])NC(=O)[C@H](CCCC)NC(C)=O)C(N)=O |
| 1.62 | 3.14 | 1.93 | 5.18 | CCCC[C@H](NC(C)=O)C(=O)N[C@H]1Cc2cn(nn2)CCCC[C@@H](C(N)=O)NC(=O)[C@H](Cc2c[nH]c3ccccc23)NC(=O)[C@H](CCCNC(=N)N)NC(=O)[C@@H](Cc2ccccc2)NC(=O)[C@H](Cc2cnc[nH]2)NC1=O |
| 0.22 | 0.29 | 0.34 | 0.11 | CCCC[C@H](NC(C)=O)C(=O)N[C@H]1CCc2cn(nn2)CCC[C@@H](C(N)=O)NC(=O)[C@H](Cc2c[nH]c3ccccc23)NC(=O)[C@H](CCCNC(=N)N)NC(=O)[C@@H](Cc2ccccc2)NC(=O)[C@H](Cc2cnc[nH]2)NC1=O |
| 0.051 | 0.21 | 0.042 | 0.1 | CCCC[C@H](NC(C)=O)C(=O)N[C@H]1CCCc2cn(nn2)CC[C@@H](C(N)=O)NC(=O)[C@H](Cc2c[nH]c3ccccc23)NC(=O)[C@H](CCCNC(=N)N)NC(=O)[C@@H](Cc2ccccc2)NC(=O)[C@H](Cc2cnc[nH]2)NC1=O |
|  | 0.2 |  | 0.087 | CCCC[C@H](NC(C)=O)C(=O)N[C@H]1CCCCc2cn(nn2)C[C@@H](C(N)=O)NC(=O)[C@H](Cc2c[nH]c3ccccc23)NC(=O)[C@H](CCCNC(=N)N)NC(=O)[C@@H](Cc2ccccc2)NC(=O)[C@H](Cc2cnc[nH]2)NC1=O |
| 0.85 | 1.91 | 1.88 | 0.71 | CCCC[C@H](NC(C)=O)C(=O)N[C@H]1CCCn2cc(nn2)CC[C@@H](C(N)=O)NC(=O)[C@H](Cc2c[nH]c3ccccc23)NC(=O)[C@H](CCCNC(=N)N)NC(=O)[C@@H](Cc2ccccc2)NC(=O)[C@H](Cc2cnc[nH]2)NC1=O |
| 0.048 | 0.2 | 0.045 | 0.074 | CCCC[C@H](NC(C)=O)C(=O)N[C@H]1CCn2cc(nn2)CCC[C@@H](C(N)=O)NC(=O)[C@H](Cc2c[nH]c3ccccc23)NC(=O)[C@H](CCCNC(=N)N)NC(=O)[C@@H](Cc2ccccc2)NC(=O)[C@H](Cc2cnc[nH]2)NC1=O |
| 0.14 | 0.6 |  | 0.53 | CCCC[C@H](NC(C)=O)C(=O)N[C@H]1Cn2cc(nn2)CCCC[C@@H](C(N)=O)NC(=O)[C@H](Cc2c[nH]c3ccccc23)NC(=O)[C@H](CCCNC(=N)N)NC(=O)[C@@H](Cc2ccccc2)NC(=O)[C@H](Cc2cnc[nH]2)NC1=O |
| 0.14 | 0.63 | 0.15 | 0.32 | CCCC[C@H](NC(C)=O)C(=O)N[C@H]1CCc2cn(nn2)CC[C@@H](C(N)=O)NC(=O)[C@H](Cc2c[nH]c3ccccc23)NC(=O)[C@H](CCCNC(=N)N)NC(=O)[C@@H](Cc2ccccc2)NC(=O)[C@H](Cc2cnc[nH]2)NC1=O |
| 0.067 | 0.29 | 0.07 | 0.2 | CCCC[C@H](NC(C)=O)C(=O)N[C@H]1CCn2cc(nn2)CC[C@@H](C(N)=O)NC(=O)[C@H](Cc2c[nH]c3ccccc23)NC(=O)[C@H](CCCNC(=N)N)NC(=O)[C@@H](Cc2ccccc2)NC(=O)[C@H](Cc2cnc[nH]2)NC1=O |
| 0.58 | 3.7 | 1.76 | 0.85 | CCCC[C@H](NC(C)=O)C(=O)N[C@H]1CCCCn2cc(nn2)C[C@@H](C(N)=O)NC(=O)[C@H](Cc2c[nH]c3ccccc23)NC(=O)[C@H](CCCNC(=N)N)NC(=O)[C@@H](Cc2ccccc2)NC(=O)[C@H](Cc2cnc[nH]2)NC1=O (Ac-[Nle][Lys(N3)]H[dF]RW[Pra]-NH2; triazole 2-7) |
